According to ChEMBL document CHEMBL1909610, “Synthesis and antioxidant activities of novel 4-Schiff base-7-benzyloxy-coumarin derivatives” (Bioorg Med Chem Lett, 2011):

Tests used:
Format in all cases: functional
[1] = test system: Radical scavenging activity; assay: Antioxidant activity assessed as DPPH free radical scavenging activity after 30 mins by spectrophotometric analysis
How it was run: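 Sample dissolved in DMF at several concentrations, added to 0.004% (w/v) DPPH in ethanol, incubated at 37 °C. Absorbance at 517 nm after 30 min. Percent scavenging computed against a control lacking scavenger; triplicate means; IC50 taken as concentration giving 50% radical scavenging.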

[2] = Antioxidant activity assessed as ABTS radical scavenging activity after 3 mins by spectrophotometric analysis
How it was run: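 ABTS radical cation generated from 2 mM ABTS stock in PBS pH 7.4 reacted with 70 mM K2S2O8 in the dark at room temperature for 15-16 h, then diluted with PBS to A734 0.700 ± 0.030. Sample solutions at various concentrations mixed with ABTS radical (0.1:1.9 ml). Absorbance read at ambient temperature after 3 min. Percent scavenging vs control without sample; triplicate; IC50 = concentration scavenging 50%.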

[3] = Antioxidant activity assessed as superoxide anioin radical scavenging activity after 5 mins by spectrophotometric analysis
How it was run: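 Pyrogallol autoxidation at room temperature: 0.05 M Tris-HCl buffer, sample in DMF at various concentrations and 30 mM 1,2,3-trihydroxybenzene reacted 5 min. Stopped with 8.0 M HCl; absorbance at 320 nm against blank. Percent scavenging vs no-sample absorbance, triplicate; IC50 as concentration scavenging 50%.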

[4] = Antioxidant activity assessed as hydroxyl radical scavenging activity after 1 hr by spectrophotometric analysis
How it was run: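 Salicylate method: 20 mM sodium salicylate, 1.5 mM FeSO4, sample at various concentrations, then 6 mM H2O2 (stock levels), mixed and held in a 37 °C water bath 1 h. Absorbance at 510 nm against blank; percent scavenging vs no-sample absorbance; triplicate; ascorbic acid positive control; IC50 as 50% scavenging concentration.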

Row | Structure (SMILES) | IC50 ([1]; read-out: IC50) | IC50 ([2]; read-out: IC50) | IC50 [3] | IC50 [4] | IC50 ([4]; read-out: IC50) | IC50 [1] | IC50 [2]
1 | O=c1cc(/C=N\c2ccccc2O)c2ccc(OCc3ccccc3)cc2o1 | 33.3 µM | 1.29 µM | 469 µM | Not Active | – | – | –
2 | N/N=C\c1cc(=O)oc2cc(OCc3ccccc3)ccc12 | 1290 µM | 9.74 µM | 131 µM | Not Active | – | – | –
3 | O=c1cc(/C=N\c2ccc(O)cc2)c2c(OCc3ccccc3)cc(OCc3ccccc3)cc2o1 | 6.91 µM | 3.57 µM | 249 µM | – | 107 µM | – | –
4 | O=c1cc(/C=N\c2ccc(O)cc2)c2ccc(OCc3ccccc3)cc2o1 | 36.6 µM | 64.5 µM | 525 µM | – | 233 µM | – | –
5 | O=c1cc(-c2nc3ccccc3[nH]2)c2ccc(OCc3ccccc3)cc2o1 | – | – | 146 µM | Not Active | – | Not Active | Not Active
6 | O=c1cc(/C=N\Nc2ccccc2)c2ccc(OCc3ccccc3)cc2o1 | 57.7 µM | 13.2 µM | 416 µM | – | 455 µM | – | –
7 | Cc1cc(C(C)(C)C)c(O)c(C(C)(C)C)c1 [BUTYLATED HYDROXYTOLUENE] | 65.8 µM | 37 µM | 254 µM | – | > 2000 µM | – | –
8 | O=c1cc(/C=N\Nc2ccc([N+](=O)[O-])cc2)c2ccc(OCc3ccccc3)cc2o1 | 1350 µM | 9.51 µM | > 2000 µM | – | > 2000 µM | – | –
9 | Nc1ccccc1/N=C\c1cc(=O)oc2cc(OCc3ccccc3)ccc12 | 857 µM | 9.25 µM | 217 µM | – | 34.6 µM | – | –
10 | O=c1cc(/C=N\Nc2ccccc2)c2c(OCc3ccccc3)cc(OCc3ccccc3)cc2o1 | 76.4 µM | 40.1 µM | 303 µM | – | 401 µM | – | –
11 | O=c1cc(/C=N\Nc2ccc([N+](=O)[O-])cc2[N+](=O)[O-])c2c(OCc3ccccc3)cc(OCc3ccccc3)cc2o1 | – | – | 292 µM | – | 734 µM | Not Active | Not Active
12 | Nc1ccccc1/N=C\c1cc(=O)oc2cc(OCc3ccccc3)cc(OCc3ccccc3)c12 | 315 µM | 7.53 µM | 258 µM | – | 624 µM | – | –
13 | O=c1cc(/C=N\Nc2ccc([N+](=O)[O-])cc2[N+](=O)[O-])c2ccc(OCc3ccccc3)cc2o1 | 10.5 µM | 6.49 µM | 181 µM | – | 1970 µM | – | –
14 | O=c1cc(/C=N\Nc2ccc([N+](=O)[O-])cc2)c2c(OCc3ccccc3)cc(OCc3ccccc3)cc2o1 | 1610 µM | 15.5 µM | 419 µM | – | 97.9 µM | – | –
15 | O=c1cc(/C=N\O)c2c(OCc3ccccc3)cc(OCc3ccccc3)cc2o1 | – | 38.6 µM | > 2000 µM | Not Active | – | Not Active | –
16 | N/N=C\c1cc(=O)oc2cc(OCc3ccccc3)cc(OCc3ccccc3)c12 | – | 363 µM | 36.5 µM | – | > 2000 µM | Not Active | –
17 | O=c1cc(/C=N\c2ccccc2O)c2c(OCc3ccccc3)cc(OCc3ccccc3)cc2o1 | 16.2 µM | 7.76 µM | 33.1 µM | – | 348 µM | – | –
18 | O=c1cc(/C=N\O)c2ccc(OCc3ccccc3)cc2o1 | 2410 µM | 22.8 µM | > 2000 µM | – | > 2000 µM | – | –
19 | O=C1O[C@H]([C@@H](O)CO)C(O)=C1O [ASCORBIC ACID] | 43.8 µM | 12.8 µM | 15.6 µM | – | 73.8 µM | – | –
